XBP1 UPR activ: adaptive UPR (XBP1) activation; CHO-XBP1 luciferase reporter, IRE1-XBP1 UPR activation, luminescence; percent of tunicamycin response, DMSO as zero; AID 463104; activation, % at 20 µM; 330,000 tested, 0.33% active;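 active = versus positive control, 20 µM dose yields 30% or more activation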
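Assay system: CHO-XBP1 luciferase reporter cells; Schedule: 6 h treatment, 37 °C; Detection: glow luminescence from Steady-Glo reagent; Benchmarks: high control tunicamycin 10 µg/mL final, low control DMSO vehicle only.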
CHOP inhibitor: CHOP inhibition in unfolded protein response | CHO-K1 CHOP-promoter luciferase, tunicamycin-induced, 15-18 h | inhibition, % at 10 µM | 220,000 tested, 3.8% active | AID 2732;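 active = compounds that reduced the stress-induced luciferase reporter signal by more than about 70% of percent inhibition, limit read from the data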
UPR CHOP act: apoptotic UPR (CHOP) activation. activation, % at 10 µM. CHO-CHOP luciferase reporter, luminescence; percent of tunicamycin response over DMSO baseline. 330,000 tested, 0.34% active;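 active = at 10 µM dose, activation of 40% or more, normalized to positive control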
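Evaluation: % reporter activation, DMSO baseline versus tunicamycin full activation; System: CHO-CHOP luciferase reporter cell line; Input: 500 cells/well; Incubation: 6 h compound treatment, 37 °C; Measured by: Steady-Glo luciferase luminescence; Dosing: one dose, 10 µM in 0.5% DMSO; Buffer or medium: F12 medium, 10% FBS; Benchmarks: positive tunicamycin 10 µg/mL, negative DMSO alone.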
A1 inh: inhibitors of the anti-apoptotic protein A1, read as caspase activation. MEF A1-2A-BIM cells, Caspase-Glo 3/7 luminescence, 3 h; percent of clofoctol response, vehicle zero. caspase activation, % (test concentration not listed). 330,000 tested, 0.066% active;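 active = over half of replicate activation scores above 10%, or exactly half above 10 with the replicate mean above 10; inconclusive = replicate mean below 10 yet half the replicates above 10; inactive = over half of replicates below 10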
Of the large screens only hits and unclear results are named; the others gave an inactive call; ! = not active in a repeat. The full list was thinned out, with hits kept by preference.

Cc1ccc(SCc2cc(=O)[nH]c(N3CCN(Cc4ccccc4)CC3)n2)cc1	CHOP inhibitor 90
O=C(NNC(=O)c1cccc(S(=O)(=O)N2CCN(c3ccccc3)CC2)c1)c1ccc(Cl)cc1	CHOP inhibitor 83
C/C(=N\O)C(=O)OC1CC(C)CCC1C(C)C (stereo not drawn)	CHOP inhibitor 88
CCOc1ccc(-c2nnc(N3CCCCC3)c3ccccc23)cc1	CHOP inhibitor 79
CC(O)(CS(=O)(=O)Cc1ccc(Cl)cc1)C(=O)Nc1cccc(C(F)(F)F)c1 (stereo not drawn)	none
CCCc1[nH]nc2c1C(/C(C)=C/c1ccccc1)C(C#N)=C(N)O2 (stereo not drawn)	CHOP inhibitor 71
Fc1ccc(C2=Nc3cccc4cccc(c34)N2)cc1	none
Cc1c(C)n(C(=O)CSc2nc3ccccc3[nH]2)c2ccccc12	CHOP inhibitor 80
O=C1NC(=Nc2ccc(Cl)cc2)SC1Cc1cc(Cl)ccc1Cl (stereo not drawn)	CHOP inhibitor 71
COC(=O)c1ccc2[nH]c3cccc(/C(=C/c4ccccc4)c4ccccc4)c3c2c1	XBP1 UPR activ 93 (no result: CHOP inhibitor)
CC(C)c1ccc(CNc2ccc([N+](=O)[O-])cn2)cc1	CHOP inhibitor 83
CCS(=O)(=O)N1Cc2ccccc2CC1C(=O)OCC(=O)Nc1ccc(SC(F)F)cc1 (stereo not drawn)	CHOP inhibitor 93
CCn1cc([C@@H]2C[C@H]3CN(Cc4cccc(Cl)c4)C(=O)[C@]34CCCN24)cn1	none
Cc1nc(CNS(=O)(=O)c2ccc(F)cc2)cs1	none (no result: CHOP inhibitor)
Cc1ccccc1-c1noc(-c2ccccc2F)n1	CHOP inhibitor 78
O=C(Nc1cccc(C(F)(F)F)c1)N(Cc1ccc(Cl)cc1)CC(O)C(F)(F)F (stereo not drawn)	CHOP inhibitor 74
CCCCNC(=O)CCc1c(C)nc2c(c(C)nn2-c2ccccc2)c1C	none (no result: CHOP inhibitor)
Cc1ccc(-c2cc3ccccc3nc2N2CCOCC2)cc1	CHOP inhibitor 72
O=C(/C=C/Nc1ccccc1Br)c1ccccn1	CHOP inhibitor 88
CC1=CC(C)(C)N2C(=O)C3(NCCc4c3[nH]c3ccccc43)c3cc(C)cc1c32 (stereo not drawn)	none
Cn1cccc1C(=O)OCC(=O)Nc1cc(C(C)(C)C)nn1-c1ccccc1	none
Cc1sc2ncnc(N=Nc3c(O)[nH]c4ccccc34)c2c1C	none
O=C(NCCc1ccccc1)Nc1cccc(Cl)c1	none
O=C1CC2C(=O)NCCN2C(=NC(=O)c2ccc(Cl)cc2)N1 (stereo not drawn)	none
Cc1ccccc1NC(=O)CSc1nc(COc2ccccc2)nc2ccccc12	none
C=CCNC(=O)C1CC1(c1cccc(C)c1)c1cccc(C)c1 (stereo not drawn)	none (no result: CHOP inhibitor)
O=C1CCCCC/C1=N/Nc1ccc(OCc2ccccc2)cc1	none
CCC(CC)C(=O)OCC(=O)NC12CC3CC(CC(C3)C1)C2	none
Cc1cccc2sc(NC(=O)CN(C)S(=O)(=O)c3ccc(Br)s3)nc12	CHOP inhibitor 85
Cc1cccc(NC(=O)c2nc[nH]c2C(=O)NCCCCNC(=O)c2[nH]cnc2C(=O)Nc2cccc(C)c2)c1	none (no result: CHOP inhibitor)
CC(=O)Nc1ccc2oc(-c3cc(F)c(F)cc3Cl)nc2c1	CHOP inhibitor 82
CC(=O)Nc1ccc(S(=O)(=O)Nc2ccc(Cc3ccncc3)cc2)cc1	none (no result: CHOP inhibitor)
CC1CCCN(C(=O)Cc2cn(Cc3cccc(Cl)c3)c3ccccc23)C1 (stereo not drawn)	CHOP inhibitor 76
CC1(C)Oc2ccc(/C=C/C(=O)N3CCOCC3)c(O)c2C(N2CCOCC2)C1O (stereo not drawn)	none
Cc1cccc(NC(=O)Nc2ccc(C)c(C)c2)n1	none
COc1ccc(S(=O)(=O)/N=C2/C=CC(=O)C(C)=C2C)cc1	CHOP inhibitor 82
O=C(CN1C(=O)c2ccccc2C1=O)Nc1nc(-c2cccc([N+](=O)[O-])c2)cs1	none
COc1ccc(/C=C/c2nc(-c3ccccc3O)n(-c3ccccc3)n2)cc1	none
Cc1ccc(C)c(CNC(=O)Nc2ccccc2)c1	none (no result: CHOP inhibitor)
Cc1ccc(C)c(S(=O)(=O)NC(C)C(=O)Nc2ccc(-c3nc4ccccc4s3)cc2)c1 (stereo not drawn)	CHOP inhibitor 80
O=C(NNC(=O)c1ccccc1Br)c1ccc(Cl)c(Cl)c1	none
CC1=C(C)C(=O)C(CCCCC#CCCCC#CCO)=C(C)C1=O	CHOP inhibitor 73!
C=CCNC(=O)CN(c1ccc(F)c(Cl)c1)S(C)(=O)=O	CHOP inhibitor 79
O=C(Nc1ccc(Cl)c(Cl)c1)Nc1ccc(N2CCCC2)c(S(=O)(=O)Nc2ccccc2Cl)c1	CHOP inhibitor 79
COc1ccc(S(=O)(=O)NCCSCc2cccc(C)c2)cc1Br	CHOP inhibitor 85
CCN(Cc1ccccc1)S(=O)(=O)c1ccc(C(=O)Nc2nnc(-c3ccccc3OC)o2)cc1	CHOP inhibitor 85
OCCC1CN(Cc2cnc(N3CCCC3)s2)CCN1Cc1ccccc1 (stereo not drawn)	none
CSc1ccccc1NC(=O)CCn1c(=O)oc2ccccc21	none (no result: CHOP inhibitor)
CCN(CC)CCN1C(=O)C2C(C(=O)Nc3cccc(SC)c3)C3C=CC2(O3)C1C(=O)NC1CCCC(C)C1C (stereo not drawn)	none (no result: CHOP inhibitor)
CC(=O)CSc1ccc(S(=O)(=O)N2CCN(C)CC2)cn1	none (no result: CHOP inhibitor)
CC(C)(C)C(=O)NC(=S)Nc1cc(C(F)(F)F)ccc1N1CCOCC1	none
c1ccc2nc(-c3ccc(N4CCOCC4)cc3)ccc2c1	CHOP inhibitor 90 (no result: A1 inh)
COc1ccc(C(=O)OCc2cc3cccc(C)c3[nH]c2=O)cc1	CHOP inhibitor 81
COc1cccc2c(Cl)c(CC=C(Cl)Cl)c(C)nc12	CHOP inhibitor 87
COc1ccc(OC)c(/C=C2\SC(N3CCCCC3)=NC2=O)c1	none (no result: CHOP inhibitor)
S=C(NCc1ccc(Cl)cc1)Nc1ccc(Cl)cc1Cl	none
CCOc1ccc(N(CC(=O)Nc2ccc(C)cc2)S(=O)(=O)c2c(C)noc2C)cc1	none
COc1ccc(-c2coc3cc4oc(=O)cc(C)c4cc23)cc1F	none
CN1CCN(C(c2ccccn2)c2cc(Cl)c3cccnc3c2O)CC1 (stereo not drawn)	none
Cc1cc(C)cc(OCC(=O)N2N=C(C(F)(F)F)CC2(O)C(C)(C)C)c1 (stereo not drawn)	CHOP inhibitor 78
CCOC(=O)c1cc(-c2ccccc2)sc1NC(=O)CC	none
CN(C)S(=O)(=O)n1cc(/C=C(\NC(=O)c2ccccc2F)C(=O)N2CCOCC2)c2ccccc21	none (no result: CHOP inhibitor)
CC(C)OC(=O)c1cccnc1N1CCN(c2ccc(F)cc2)CC1	CHOP inhibitor 78
COc1ccccc1C1CC(c2cccs2)=Nc2ccccc2S1 (stereo not drawn)	CHOP inhibitor 84
O=C(Nc1ccc(Cl)cc1)OC(CN1CCCCC1)C(F)(F)F (stereo not drawn)	CHOP inhibitor 74

Source: PubChem BioAssay
